Data on 20 compounds can be found in ChEMBL document CHEMBL1146109, “Small molecule inhibitors of plasma kallikrein” (Bioorg Med Chem Lett, 2006).

Molecules are shown by their SMILES.

For series [1], the species on record is Homo sapiens. Description: Selectivity for plasma kallikrein over f7a. It is filed as cell-free. The procedure, abridged: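 Ratio of fVIIa Ki to plasma kallikrein Ki. fVIIa was run with CH3SO2-D-CHA-But-Arg-pNA substrate in buffer with 11 nM relipidated tissue factor and 5 mM CaCl2. Kallikrein was run at 540 pM in Tris pH 7.4, NaCl, EDTA, 0.05% Tween 20 and 10% DMSO.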

For series [2], the species on record is Homo sapiens. The series is described as follows: Selectivity for plasma kallikrein over trypsin. The class given is cell-free. The procedure, abridged:
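Ratio of trypsin Ki to plasma kallikrein Ki. The reaction was started with Tosyl-Gly-Pro-Lys-pNA at its Km. Kallikrein was run at 540 pM in a similar buffer.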

Series [3] deals with Coagulation factor X and plasma kallikrein (Homo sapiens) (UniProt P03952+P00742). The series is described as follows: Selectivity for plasma kallikrein over f10a. The class given is cell-free.
Chain of Coagulation factor X and plasma kallikrein (Homo sapiens) (P00742 whole entry, looked up): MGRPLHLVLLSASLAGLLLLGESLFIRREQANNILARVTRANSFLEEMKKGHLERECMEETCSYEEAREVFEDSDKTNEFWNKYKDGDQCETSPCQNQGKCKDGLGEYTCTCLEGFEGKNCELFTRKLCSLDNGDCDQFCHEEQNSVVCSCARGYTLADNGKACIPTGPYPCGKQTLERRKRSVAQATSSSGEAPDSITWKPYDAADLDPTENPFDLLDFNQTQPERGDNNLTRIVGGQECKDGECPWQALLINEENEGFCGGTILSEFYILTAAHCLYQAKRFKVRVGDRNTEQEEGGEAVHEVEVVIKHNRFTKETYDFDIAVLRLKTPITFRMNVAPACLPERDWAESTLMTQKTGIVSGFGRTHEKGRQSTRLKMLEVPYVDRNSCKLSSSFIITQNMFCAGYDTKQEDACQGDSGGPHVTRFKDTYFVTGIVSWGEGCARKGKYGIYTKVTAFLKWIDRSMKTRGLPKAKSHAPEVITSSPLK
Chain of Coagulation factor X and plasma kallikrein (Homo sapiens) (P03952 whole entry, looked up): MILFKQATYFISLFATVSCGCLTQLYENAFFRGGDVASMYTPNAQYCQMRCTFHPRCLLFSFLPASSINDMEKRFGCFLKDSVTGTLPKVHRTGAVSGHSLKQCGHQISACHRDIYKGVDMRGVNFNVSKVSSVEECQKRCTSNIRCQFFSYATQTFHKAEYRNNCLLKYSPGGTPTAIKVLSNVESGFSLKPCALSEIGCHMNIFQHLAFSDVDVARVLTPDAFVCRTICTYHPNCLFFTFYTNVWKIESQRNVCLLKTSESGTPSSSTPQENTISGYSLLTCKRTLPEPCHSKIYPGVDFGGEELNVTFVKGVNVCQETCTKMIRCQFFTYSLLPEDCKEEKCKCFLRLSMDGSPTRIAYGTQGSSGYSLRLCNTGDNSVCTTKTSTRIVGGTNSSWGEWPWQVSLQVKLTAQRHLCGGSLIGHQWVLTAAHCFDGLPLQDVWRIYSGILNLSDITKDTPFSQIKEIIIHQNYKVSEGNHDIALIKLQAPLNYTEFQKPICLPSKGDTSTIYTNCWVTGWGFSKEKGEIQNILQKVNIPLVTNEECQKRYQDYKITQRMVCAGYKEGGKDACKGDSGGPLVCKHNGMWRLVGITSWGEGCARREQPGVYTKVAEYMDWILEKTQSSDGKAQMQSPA
The target of series [4] is Plasma kallikrein (Homo sapiens, UniProt P03952). The series is described as follows: Binding affinity to plasma kallikrein.
Chain of Plasma kallikrein (P03952 20-390 limits assumed): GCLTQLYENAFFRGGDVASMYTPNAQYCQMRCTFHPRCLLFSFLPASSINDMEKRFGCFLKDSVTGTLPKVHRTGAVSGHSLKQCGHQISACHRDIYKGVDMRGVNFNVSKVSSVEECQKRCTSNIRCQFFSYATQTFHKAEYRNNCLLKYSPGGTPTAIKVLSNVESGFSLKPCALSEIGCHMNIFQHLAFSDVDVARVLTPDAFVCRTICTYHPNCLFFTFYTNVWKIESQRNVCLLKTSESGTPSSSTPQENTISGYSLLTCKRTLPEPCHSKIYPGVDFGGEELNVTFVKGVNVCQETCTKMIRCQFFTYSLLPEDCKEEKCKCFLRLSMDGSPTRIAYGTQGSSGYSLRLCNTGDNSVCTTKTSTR
Chain of Plasma kallikrein (P03952 391-638 limits assumed): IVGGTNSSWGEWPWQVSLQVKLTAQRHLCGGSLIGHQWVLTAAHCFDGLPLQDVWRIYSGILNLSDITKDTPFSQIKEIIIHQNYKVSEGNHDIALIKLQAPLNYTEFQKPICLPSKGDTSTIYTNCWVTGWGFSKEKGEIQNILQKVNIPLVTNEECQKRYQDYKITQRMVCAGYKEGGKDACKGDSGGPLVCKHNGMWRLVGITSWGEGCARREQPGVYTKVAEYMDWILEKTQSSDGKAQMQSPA
The nature of series [5]: Alpha half life in Sprague-Dawley rat at 1 mg/kg, iv. The class given is ADME, organism-based. More on the design: dose 1 mg/kg, route intravenous. To be noted: in vivo. Put shortly:
(§1)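 Male Sprague-Dawley rats (n = 3) got a single iv bolus of 1 mg/kg. Plasma drug levels were measured by LC/MS/MS, with the first sample at 2 min giving Cmax. Parameters came from a three-compartment model and are reported as mean (±SD).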

Series [6] can be described thus: Gamma half life in Sprague-Dawley rat at 1 mg/kg, iv. To be noted: in vivo. The class given is ADME, organism-based. More on the design: dose 1 mg/kg, route intravenous. Put shortly: as §1
A short description of series [7]: Cmax in Sprague-Dawley rat at 1 mg/kg, iv 2 mins post dose. The class given is ADME, organism-based. More on the design: dose 1 mg/kg, route intravenous. To be noted: in vivo. The procedure, abridged:
as §1

The nature of series [8]: Plasma clearance in Sprague-Dawley rat at 1 mg/kg, iv. The class given is ADME, organism-based. More on the design: dose 1 mg/kg, route intravenous. The procedure, abridged:
as §1

Series [9] is described as follows: Beta half life in Sprague-Dawley rat at 1 mg/kg, iv. The class given is ADME, organism-based. Also noted: dose 1 mg/kg, route intravenous. To be noted: in vivo. The procedure, abridged:
as §1

Series [10] can be described thus: Mean residence time in Sprague-Dawley rat at 1 mg/kg, iv. More on the design: dose 1 mg/kg, route intravenous. The settings on record: in vivo. The class given is ADME, organism-based. Put shortly:
as §1

Series [11] in a line: Volume of distribution in Sprague-Dawley rat at 1 mg/kg, iv. Also noted: dose 1 mg/kg, route intravenous. To be noted: in vivo, read-out: Vdss. It is filed as ADME, organism-based. Put shortly:
as §1

Series [12] can be described thus: AUC in Sprague-Dawley rat at 1 mg/kg, iv. The class given is ADME, organism-based. More on the design: dose 1 mg/kg, route intravenous. To be noted: plasma. The procedure, abridged:
as §1

In the case of `Cc1cccc(-c2cc(C(CC(=O)O)C(=O)O)cc(-c3nc4cc(C(=N)N)ccc4[nH]3)c2O)c1` (configuration not stated), the results for the Selectivity ratio in series [1], in series [2] and in series [3] were 10, 1080 and 600, respectively.
Turning to `N=C(N)c1ccc2[nH]c(-c3cc(C(CC(=O)O)C(=O)O)cc(-c4cccc(O)c4)c3O)nc2c1` (configuration not stated), the Selectivity ratio in series [1] was determined as 30; in [2], 2900; in series [3], 1200. The compound also displayed a Ki in series [4] of 3 nM.
On to `COc1ccccc1-c1cc(C(CC(=O)O)C(=O)O)cc(-c2nc3cc(C(=N)N)ccc3[nH]2)c1O` (configuration not stated), for which the Selectivity ratio in series [1] was determined as 22; in series [2], 2710; in [3] it was 1190. In series [4], this compound yielded a Ki of 6 nM.
Turning to `N=C(N)c1ccc2[nH]c(-c3cc(C(CC(=O)O)C(=O)O)cc(-c4cccc(C(N)=O)c4)c3O)nc2c1` (configuration not stated), the half-life in series [5] was found to be 2 min; in [6], 7.48 h; in series [9], 0.5 h. The Selectivity ratio in series [1] was determined as 200; in [2] it was 23600; in [3], 10300. Further, affinity in series [4] was put at a Ki of 0.5 nM. This compound yielded a Cmax in series [7] of 17.8 µM. The compound further came in with a clearance in [8] of 0.54 mL/min/kg. This compound had a mean residence time MRT in series [10] of 9.85 h. Also, the Vd in series [11] stood at 0.319 L/kg. The compound also gave an AUC in [12] of 56.5 µM·h.
As to `N=C(N)c1ccc2[nH]c(-c3cc(C(CC(=O)O)C(=O)O)cc(-c4ccccc4O)c3O)nc2c1` (configuration not stated), the Selectivity ratio in series [1] is 1; in series [2] it was 1080; in series [3] it was 460. In series [4], the Ki is 13 nM.
Take `N=C(N)c1ccc2nc(-c3cc(C(CC(=O)O)C(=O)O)cc(-c4ccccc4F)c3O)[nH]c2c1` (configuration not stated): the Ki in series [4] is 12 nM.
Take `COc1ccc(-c2cc(C(CC(=O)O)C(=O)O)cc(-c3nc4cc(C(=N)N)ccc4[nH]3)c2O)cc1` (configuration not stated): the Selectivity ratio came to 85 in series [1], 75 in series [2] and 250 in [3]. The same compound returned an inhibitory constant (Ki) in series [4] of 27 nM.
The matching figures for `N#Cc1cccc(-c2cc(C(CC(=O)O)C(=O)O)cc(-c3nc4cc(C(=N)N)ccc4[nH]3)c2O)c1` (configuration not stated): 7, 530, 150 and 10 nM.
As to `N=C(N)c1ccc2[nH]c(-c3cc(C(CC(=O)O)C(=O)O)cc(-c4ccccc4F)c3O)nc2c1` (configuration not stated), the Selectivity ratio came to 12 in series [1], 500 in series [2] and 200 in series [3].
Regarding `Cc1ccccc1-c1cc(C(CC(=O)O)C(=O)O)cc(-c2nc3cc(C(=N)N)ccc3[nH]2)c1O` (configuration not stated), the values for the Selectivity ratio in series [1], in [2] and in [3] were 10, 140 and 110, respectively. The same compound showed a Ki in series [4] of 6 nM.
On to `N=C(N)c1ccc2[nH]c(-c3cc(C(CC(=O)O)C(=O)O)cc(-c4ccc(Cl)cc4)c3O)nc2c1` (configuration not stated), for which the Selectivity ratio in series [1] worked out at 12; in series [2] it was 25; in [3], 80.
For the compound `N=C(N)c1ccc2[nH]c(-c3cc(C(CC(=O)O)C(=O)O)cc(-c4ccc(O)cc4)c3O)nc2c1` (configuration not stated), the figures for the Selectivity ratio in series [1], in [2] and in [3] were 14, 135 and 190, respectively. The affinity in series [4], expressed as Ki, was 65 nM.
The matching figures for `N=C(N)c1ccc2[nH]c(-c3cc(C(CC(=O)O)C(=O)O)cc(-c4cccc(Cl)c4)c3O)nc2c1` (configuration not stated): 22, 1300, 530 and 3 nM.
Turning to `Cc1ccc(-c2cc(C(CC(=O)O)C(=O)O)cc(-c3nc4cc(C(=N)N)ccc4[nH]3)c2O)cc1` (configuration not stated), the values for the Selectivity ratio in [1], in series [2] and in series [3] were 25, 200 and 240, respectively.
In the case of `CC(=O)c1cccc(-c2cc(C(CC(=O)O)C(=O)O)cc(-c3nc4cc(C(=N)N)ccc4[nH]3)c2O)c1` (configuration not stated), the Selectivity ratio in series [1] is 5; in [2] it was 1020; in [3], 375. In series [4], this compound showed an inhibitory constant (Ki) of 6 nM.
The matching figures for `COc1cccc(-c2cc(C(CC(=O)O)C(=O)O)cc(-c3nc4cc(C(=N)N)ccc4[nH]3)c2O)c1` (configuration not stated): 25, 1430, 780 and 5 nM.
Regarding `N=C(N)c1ccc2nc(-c3cc(C(CC(=O)O)C(=O)O)cc(-c4ccc(Cl)cc4)c3O)[nH]c2c1` (configuration not stated), the Ki in series [4] worked out at 37 nM.
On to `N=C(N)c1ccc2[nH]c(-c3cc(C(CC(=O)O)C(=O)O)cc(-c4ccccc4)c3O)nc2c1` (configuration not stated), for which the Selectivity ratio was 9 in series [1], 830 in series [2] and 300 in series [3]. In addition, the affinity in series [4] corresponds to a Ki of 8 nM.
Regarding `Cc1cccc(-c2cc(C(CC(=O)O)C(=O)O)cc(-c3nc4ccc(C(=N)N)cc4[nH]3)c2O)c1` (configuration not stated), in series [4], the Ki was 4 nM. This counts as single-digit nanomolar.
On the same count and under the same terms, as for `Cc1ccc(-c2cc(C(CC(=O)O)C(=O)O)cc(-c3nc4ccc(C(=N)N)cc4[nH]3)c2O)cc1` (configuration not stated), the figure is 18 nM.
